Data set [1] concerns the target T1, Adenosine kinase (Toxoplasma gondii, UniProt Q9TVW2).
T1 sequence (Q9TVW2 whole entry): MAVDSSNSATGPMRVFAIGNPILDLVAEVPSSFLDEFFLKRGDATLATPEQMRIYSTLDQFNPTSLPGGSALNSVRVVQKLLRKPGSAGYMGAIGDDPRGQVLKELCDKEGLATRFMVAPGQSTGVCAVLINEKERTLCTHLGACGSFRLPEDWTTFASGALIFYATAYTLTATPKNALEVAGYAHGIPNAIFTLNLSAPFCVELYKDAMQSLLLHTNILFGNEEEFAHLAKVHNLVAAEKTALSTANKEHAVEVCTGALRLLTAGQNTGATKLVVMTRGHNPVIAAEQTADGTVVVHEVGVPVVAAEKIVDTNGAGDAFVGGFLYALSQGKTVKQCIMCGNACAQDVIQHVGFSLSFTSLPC
The data set can be described thus: Binding affinity to purified Toxoplasma gondii adenosine kinase. In short, it runs like this: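 Radiometric assay at 37 °C in 50 mM Tris-Cl pH 7.4 with 2.5 mM ATP, 5 mM MgCl₂, creatine phosphate/creatine kinase regeneration and 5 µM [8-¹⁴C]adenosine, plus varied inhibitor. Reaction stopped by boiling, then adenosine and AMP separated by TLC and quantified. Apparent Ki from Dixon plots (1/V vs [I]), taken as equal to apparent Km for alternative substrates. Mean ± SD, ≥2 experiments in triplicate.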

Data set [2] has as its system Toxoplasma gondii. The data set can be described thus: Antitoxoplasma activity against wild type Toxoplasma gondii RH assessed as survival after 18 hrs by [5,6-[…]]uracil incorporation assay. It counts as functional, organism-based.
Data set [3] can be described thus: Toxicity against human foreskin fibroblasts at 5 uM after 48 hrs by MTT method. It counts as cell-based, Fibroblast. Conditions: read-out: Survival. An outline of the steps: (§1)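 Uninfected human foreskin fibroblasts (≤20 passages, RPMI 1640) seeded ~10⁵ cells/well and attached ≥24 h at 37 °C, 5% CO2. Compound in medium added to final concentrations, then 48 h incubation. MTT was added for 4 h, formazan dissolved in DMSO and absorbance read at 540 nm. At least two independent experiments, each in triplicate.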

Data set [4] deals with Toxoplasma gondii. Briefly: Antitoxoplasma activity against wild type Toxoplasma gondii RH assessed as survival at 25 uM after 18 hrs by [5,6-[…]]uracil incorporation assay. Format: functional. In short, it runs like this:
(§2)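 Human foreskin fibroblast monolayers (≤20 passages, RPMI 1640) seeded ~5×10⁵ cells/well, attached 24 h at 37 °C, 5% CO2. Infected with isolated tachyzoites at 1 parasite/cell in 3% FBS for 1 h, then washed. Compounds were dissolved in 50% ethanol and added at final 0, 5, 10, 25 or 50 µM with 10% FBS. Survival was read as radiolabeled uracil incorporation into TCA-precipitated nucleic acid versus untreated controls, at least in triplicate.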

The nature of data set [5]: Toxicity against human foreskin fibroblasts at 10 uM after 48 hrs by MTT method. The conditions noted are these: read-out: Survival. Format: cell-based, Fibroblast. In short, it runs like this:
as §1
Background: Tetrazolium assays rely on reduction of a dye to a coloured formazan, in cell work by metabolically active cells.

Data set [6] relates to Toxoplasma gondii. Briefly: Antitoxoplasma activity against wild type Toxoplasma gondii RH assessed as survival at 5 uM after 18 hrs by [5,6-[…]]uracil incorporation assay. Format: functional. In short, it runs like this: as §2
For data set [7], the system named is Toxoplasma gondii. The data set can be described thus: Antitoxoplasma activity against wild type Toxoplasma gondii RH assessed as survival at 50 uM after 18 hrs by [5,6-[…]]uracil incorporation assay. Format: functional. An outline of the steps: as §2
In data set [8] the test system is Toxoplasma gondii. The data set can be described thus: Antitoxoplasma activity against wild type Toxoplasma gondii RH assessed as survival at 10 uM after 18 hrs by [5,6-[…]]uracil incorporation assay. It counts as functional. An outline of the steps:
as §2

Data set [9] can be described thus: Toxicity against human foreskin fibroblasts at 50 uM after 48 hrs by MTT method. It counts as cell-based, Fibroblast. The conditions noted are these: read-out: Survival. An outline of the steps: as §1
Data set [10] in a line: Toxicity against human foreskin fibroblasts at 25 uM after 48 hrs by MTT method. It counts as cell-based, Fibroblast. The conditions noted are these: read-out: Survival. An outline of the steps: as §1
Data set [11] has as its system Toxoplasma gondii. Briefly: Antitoxoplasma activity against adenosine kinase deficient Toxoplasma gondii TgAK-3 assessed as survival at 5 uM after 18 hrs by [5,6-[…]]uracil incorporation assay. It counts as functional. An outline of the steps:
as §2

In data set [12] the test system is Toxoplasma gondii. The data set can be described thus: Antitoxoplasma activity against adenosine kinase deficient Toxoplasma gondii TgAK-3 assessed as survival at 10 uM after 18 hrs by [5,6-[…]]uracil incorporation assay. Format: functional. An outline of the steps:
as §2

Data set [13] concerns Toxoplasma gondii. Briefly: Antitoxoplasma activity against adenosine kinase deficient Toxoplasma gondii TgAK-3 assessed as survival at 25 uM after 18 hrs by [5,6-[…]]uracil incorporation assay. Format: functional. In short, it runs like this: as §2
In data set [14] the test system is Toxoplasma gondii. The data set can be described thus: Antitoxoplasma activity against adenosine kinase deficient Toxoplasma gondii TgAK-3 assessed as survival at 50 uM after 18 hrs by [5,6-[…]]uracil incorporation assay. It counts as functional. In short, it runs like this:
as §2

SMILES strings stand for the structures.

What is called Ki is a measure of affinity in units of concentration, obtained from inhibition or displacement. A higher Ki goes with lower affinity. On to `OC[C@H]1O[C@@H](n2ccc3c(SCc4ccc(F)cc4F)ncnc32)[C@H](O)[C@@H]1O`, for which the inhibition constant (Ki) in data set [1] is 16 µM.
On the same count and under the same terms, next, `OC[C@H]1O[C@@H](n2ccc3c(SCc4ccc(Cl)cc4Cl)ncnc32)[C@H](O)[C@@H]1O`: 26 µM; `OC[C@H]1O[C@@H](n2ccc3c(SCc4ccccc4Br)ncnc32)[C@H](O)[C@@H]1O`: 106 µM; `OC[C@H]1O[C@@H](n2ccc3c(SCc4ccccc4)ncnc32)[C@H](O)[C@@H]1O`: 28 µM.
Same read-out and setting: next, `O=[N+]([O-])c1ccc(CSc2ncnc3c2ccn3[C@@H]2O[C@H](CO)[C@@H](O)[C@H]2O)cc1`: 35 µM.
Same read-out and setting: the value for `OC[C@H]1O[C@@H](n2ccc3c(SCc4ccc(OC(F)(F)F)cc4)ncnc32)[C@H](O)[C@@H]1O` was 35 µM; that for `OC[C@H]1O[C@@H](n2cc(I)c3c(SCc4ccccc4)ncnc32)[C@H](O)[C@@H]1O` was 82.6 µM.
Regarding `O=[N+]([O-])c1cccc(CSc2ncnc3c2ccn3[C@@H]2O[C@H](CO)[C@@H](O)[C@H]2O)c1`, the inhibitory constant (Ki) in data set [1] was found to be 45 µM.
In data set [1], `Cc1ccc(CSc2ncnc3c2ccn3[C@@H]2O[C@H](CO)[C@@H](O)[C@H]2O)cc1` registered a Ki of 19 µM.
`CC(C)(C)c1ccc(CSc2ncnc3c2ccn3[C@@H]2O[C@H](CO)[C@@H](O)[C@H]2O)cc1`: in data set [1], the affinity corresponds to a Ki of 24 µM.
With `OC[C@H]1O[C@@H](n2ccc3c(SCc4ccc(Br)cc4)ncnc32)[C@H](O)[C@@H]1O`, in data set [1], the affinity, expressed as Ki, was 253 µM.
Still for that read-out and setting: the value for `OC[C@H]1O[C@@H](n2ccc3c(SCc4c(F)cccc4Cl)ncnc32)[C@H](O)[C@@H]1O` was 7.2 µM; that for `Nc1ncnc2c1ncn2[C@@H]1O[C@H](CO)[C@@H](O)[C@H]1O` [ADENOSINE] was 8.9 µM.
In turn, `OC[C@H]1O[C@@H](n2ccc3c(SCc4cccc(C(F)(F)F)c4)ncnc32)[C@H](O)[C@@H]1O` registered an inhibition constant Ki in data set [1] of 22 µM.
`COC(=O)c1ccc(CSc2ncnc3c2ccn3[C@@H]2O[C@H](CO)[C@@H](O)[C@H]2O)cc1` showed an inhibition constant Ki in data set [1] of 7 µM.
As to `OC[C@H]1O[C@@H](n2ccc3c(SCc4ccc(F)cc4)ncnc32)[C@H](O)[C@@H]1O`, in data set [1], the Ki amounted to 37 µM.
The same measure, in the same setting: next, `Cc1ccccc1CSc1ncnc2c1ccn2[C@@H]1O[C@H](CO)[C@@H](O)[C@H]1O`: 228 µM.
Turning to `C=Cc1ccc(CSc2ncnc3c2ccn3[C@@H]2O[C@H](CO)[C@@H](O)[C@H]2O)cc1`, in data set [1], the inhibition constant Ki was 180 µM.
In data set [1], `OC[C@H]1O[C@@H](n2ccc3c(SCc4ccc(Cl)c(Cl)c4)ncnc32)[C@H](O)[C@@H]1O` yielded an inhibition constant (Ki) of 29 µM.
Same read-out and setting: the value for `OC[C@H]1O[C@@H](n2ccc3c(SCc4ccc(Cl)cc4)ncnc32)[C@H](O)[C@@H]1O` was 11 µM; that for `OC[C@H]1O[C@@H](n2ccc3c(SCc4ccccc4F)ncnc32)[C@H](O)[C@@H]1O` was 59 µM.
Broadly, the IC50 is the concentration needed to halve the response being measured. `Nc1ccc(S(=O)(=O)Nc2ncccn2)cc1` [SULFADIAZINE]: the IC50 in data set [2] is 41.2 µM. The viability at 48 h, 5 µM in [3] turned out to be 98.2%. In addition, the survival at 25 µM in [4] was determined as 59.8%. The viability at 48 h, 10 µM in data set [5] is 99.8%. Further, in [6], the survival at 5 µM is 74.6%. In addition, in data set [7], the survival at 50 µM was found to be 46.4%. In data set [8], the survival at 10 µM worked out at 64.8%. In addition, the viability at 48 h, 50 µM in data set [9] was 102%. Moreover, the viability at 48 h, 25 µM in data set [10] came out at 99.8%.
Turning to `COc1ccc(CSc2ncnc3c2ccn3[C@@H]2O[C@H](CO)[C@@H](O)[C@H]2O)cc1`, the survival at 5 µM in data set [11] came out at 100%; in data set [6], 49.8%. Further, in data set [2], the half-inhibitory concentration (IC50) worked out at 4.6 µM. For the same compound, the viability at 48 h, 5 µM in data set [3] is 100%. The values for the survival at 25 µM in data set [4] and in data set [13] were 0% and 100%, respectively. Further, the viability at 48 h, 10 µM in [5] stood at 100%. Further, the figures for the survival at 10 µM in data set [12] and in [8] were 100% and 5%, respectively. Besides, the figures for the survival at 50 µM in data set [7] and in data set [14] were 0% and 100%, respectively. In addition, the viability at 48 h, 50 µM in data set [9] came to 90.6%. In data set [1], this compound displayed an inhibition constant (Ki) of 5.8 µM. Further, in data set [10], the viability at 48 h, 25 µM came out at 100%.
In the case of `Cc1cccc(CSc2ncnc3c2ccn3[C@@H]2O[C@H](CO)[C@@H](O)[C@H]2O)c1`, the affinity in data set [1] corresponds to a Ki of 8.5 µM.
On the same count and under the same terms, next, `OC[C@H]1O[C@@H](n2ccc3c(SCc4ccccc4Cl)ncnc32)[C@H](O)[C@@H]1O`: 36 µM.
The same measure, in the same setting: next, `OC[C@H]1O[C@@H](n2cnc3c(SCc4ccccc4)ncnc32)[C@H](O)[C@@H]1O` [6-BENZYLTHIOINOSINE]: 37.7 µM.
Turning to `N#Cc1ccc(CSc2ncnc3c2ccn3[C@@H]2O[C@H](CO)[C@@H](O)[C@H]2O)cc1`, the results for the survival at 5 µM in data set [11] and in data set [6] were 98.4% and 52.5%, respectively. In data set [2], the IC50 came to 5.3 µM. For the same compound, in [3], the viability at 48 h, 5 µM is 100%. Also, the survival at 25 µM in data set [4] was determined as 0%; in [13] it was 100%. For the same compound, in data set [5], the viability at 48 h, 10 µM was 100%. In addition, the survival at 10 µM in data set [12] was 100%; in data set [8], 4%. Also, the survival at 50 µM in data set [7] stood at 0%; in data set [14], 100%. For the same compound, in [9], the viability at 48 h, 50 µM is 82.1%. In addition, affinity in data set [1] was put at a Ki of 5.2 µM. Besides, the viability at 48 h, 25 µM in data set [10] is 94.3%.
In the case of `CCc1nc(N)nc(N)c1-c1ccc(Cl)cc1` [PYRIMETHAMINE], the IC50 in data set [2] was 5.9 µM. Besides, in [3], the viability at 48 h, 5 µM was found to be 101%. Further, in [4], the survival at 25 µM is 13.8%. For the same compound, the viability at 48 h, 10 µM in [5] came out at 100%. Besides, the survival at 5 µM in data set [6] is 55.6%. Further, the survival at 50 µM in data set [7] stood at 5.8%. Moreover, the survival at 10 µM in [8] is 36.5%. In data set [9], the viability at 48 h, 50 µM amounted to 108%. Besides, the viability at 48 h, 25 µM in data set [10] worked out at 108%.

These data come from ChEMBL document CHEMBL1155031, “Structure-activity relationships of 7-deaza-6-benzylthioinosine analogues as ligands of Toxoplasma gondii adenosine kinase” (J Med Chem, 2008).
